The source made the active and inactive calls. Square brackets hold non-standard residues; d marks the D form. Peptide text beside a SMILES is read from it.
Legend:
[1] = Drug internalization in mouse BEND3 cells by confocal microscopic analysis; format: ADME, cell-based
Procedure, shortened: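 bEnd.3 mouse brain endothelial cells were exposed to 5(6)-carboxyfluorescein-labeled peptides and counterstained with Hoechst 33342 and CellMask Deep Red membrane stain. Imaging used point-scanning confocal microscopy with a 63× oil objective, 405 nm excitation for the stains and 488 nm for the peptide.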

Mus musculus [2] = experiment: Protection against THP-induced amnesic effect in mouse assessed as reduction in memory impairment at 20 mg/kg, iv pretreated for 30 mins followed by THP addition; format: functional, organism-based
Procedure, shortened: (§1)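 V-maze novel object recognition. Day 1 was 9 min habituation. Day 2 was 9 min training with two identical objects. Peptide was given IV (20 mg/kg) or orally (5, 10, 20 mg/kg) right after training, then IP THC 3 mg/kg or vehicle 30 min later. The 9 min test came 24 h later with one object replaced. Discrimination index = (novel − familiar)/total exploration time; exploration meant the nose oriented within 2 cm of the object. Fisher LSD.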

Mus musculus [3] = experiment: Analgesic activity in mouse assessed as pain response at 20 mg/kg, iv pretreated with compound for 30 mins followed by THP addition and measured after 60 mins by hot plate test; format: functional, organism-based; details: time 90.0 min
Procedure, shortened: (§2)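 Mice got peptide or vehicle IV (20 mg/kg) or orally by gavage (5, 10, 20 mg/kg) 30 min before IP THC 10 mg/kg (vehicle 5% ethanol, 5% Cremophor-EL, 90% saline). Latency to jump on a 52 ± 0.5 °C hot plate was read 60 min after THC, with a 240 s cutoff. Mean ± SEM, n = 10–12 (IV) or 5–8 (oral); Fisher LSD.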

BEND3 = experiment: Induction of BBB translocation in mouse BEND3 cells measured after 24 hrs by fluorescence analysis; format: functional, cell-based
Procedure, shortened: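 5(6)-Carboxyfluorescein-labeled peptides were applied to a transwell BBB model of bEnd.3 cells. Translocation (%) was measured as fluorescence in the basolateral chamber after 24 h, with a trans-BBB peptide as positive control. Barrier integrity was checked afterward by FD4 dextran permeability. Mean ± SEM, n = 3–6, independent cultures on different days.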

Mus musculus [4] = experiment: Immunogenicity in CD1 mouse at 100 ug administered for 5 consecutive days and booster dose on day 15 measured upto 19 days by ELISA; format: ADME, organism-based; details: in vivo, 456 h, time <=19 day, dose 100 µg
Procedure, shortened: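 Female outbred Hsd:ICR (CD-1) mice (n = 10) got IV peptide 100 μg/dose in PBS + 2% DMSO on 5 consecutive days with a boost on day 15. Controls were KLH conjugate 30 μg (n = 5) and PBS (n = 5). Sera from days 0, 9 and 19 were tested by indirect ELISA on plates coated with peptide-BSA 1 μg/mL, using anti-IgG-HRP, TMB and A450. Titer (log10) = reciprocal of the last dilution above the day-0 serum signal + 2 SD.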

HEK293T = experiment: Inhibition of human c-YFP fused CB1R/n-YFP fused 5HT2A receptor heterodimer formation transfected in human HEK293T cells at 4 uM incubated for 4 hrs by BIFC assay; format: cell-based
Procedure, shortened: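 HEK-293T cells were cotransfected 48 h with 5HT2AR-cYFP and CB1R-nYFP (4 μg cDNA each, polyethylenimine), then treated with 4 μM peptide or vehicle for 4 h at 37 °C. Reconstituted YFP Venus was read on 20 μg protein at 530 nm emission with 400 nm excitation, minus the fluorescence of non-expressing cells. Mean ± SEM, n = 10–30.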

Mus musculus [5] = experiment: Analgesic activity in mouse assessed as pain response at 5 to 20 mg/kg, po pretreated with compound for 30 mins followed by THP addition and measured after 60 mins by hot plate test; format: functional, organism-based; details: dose 5-20 mg/kg, time 90.0 min; procedure, shortened: as §2
Mus musculus [6] = experiment: Protection against THP-induced amnesic effect in mouse assessed as reduction in memory impairment at 5 to 20 mg/kg, po pretreated for 30 mins followed by THP addition; format: functional, organism-based; details: dose 5-20 mg/kg; procedure, shortened: as §1

For CC[C@@H](C)[C@@H](NC(=O)CNC(=O)[C@@H](C)NC(=O)[C@H](NC(=O)[C@@H](Cc1ccc(O)cc1)NC(=O)[C@@H](C)NC(=O)[C@@H](Cc1ccc(O)cc1)NC(=O)[C@@H](CCSC)NC(=O)[C@@H](Cc1ccc(O)cc1)NC(=O)[C@H](NC(=O)[C@@H](CC(C)C)NC(=O)[C@H](N)Cc1c[nH]c2ccccc12)[C@H](C)CC)C(C)C)C(=O)N[C@H](CC(C)C)C(=O)N[C@H](CCCCN)C(=O)N[C@H](CCCNC(=N)N)C(=O)N[C@H](Cc1c[nH]c2ccccc12)C(N)=O (H-[dW][dL][dI][dY][dM][dY][dA][dY][dV][dA]G[dI][dL][dK][dR][dW]-NH2), the Drug uptake [1] was “Active”, the Activity (Mus musculus [2]) was “Active” and the Activity (Mus musculus [3]) was “Active”. The Activity (BEND3) was “Active”, the Activity (Mus musculus [4]) was “Non-Toxic” and the inhibition (HEK293T) was “Active”. For the same compound, the Activity (Mus musculus [5]) was “Active” and the Activity (Mus musculus [6]) was “Active”.
